Source: PubChem (The Scripps Research Institute Molecular Screening Center)
In the library only some 4.5% were active in any assay of this set; here they are far more common.
CHO parental Ca = counter-screen: ATP calcium response change in parental CHO cells; parental CHO-K1, ATP-induced calcium, Fluo-8 fluorescence; inhibition, % at 5.6 µM; hit rate 0.63% among 330,000;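 active = inhibition above that plate's mean sample inhibition plus 3 SD, cut at about 26% in these data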
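Assay system – parental CHO cells · Reagent – ATP stimulus · Detection – intracellular calcium via Fluo-8 no-wash fluorescent dye · Evaluation – percent inhibition of ATP-evoked calcium rise, normalized to controls · Controls – ATP wells versus no-ATP DMSO wells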
OX1R antag-1 = blocks the human orexin 1 receptor; AID 434989; hit rate 0.43% among 330,000; inhibition, % at 5 µM; O43613; CHO/OX1R cells, Fluo-8 calcium fluorescence, orexin A;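 active = inhibition above its plate's threshold, mean inhibition of all tested compounds on the plate plus 3 SD, cut at about 37% in these data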
TAAR1 antagonist = human TAAR1 antagonism | inhibition, % at 3 µM | CHO RD-HGA16 TAAR1, Fluo-8 calcium fluorescence, antagonist | AID 624466 | Q96RJ0 | hit rate 1.5% among 360,000;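 active = inhibition above a per-plate cutoff, the mean inhibition of test compounds on that plate plus 3 SD, cut at about 49% in these data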
Target sequence (Q96RJ0 whole entry, looked up): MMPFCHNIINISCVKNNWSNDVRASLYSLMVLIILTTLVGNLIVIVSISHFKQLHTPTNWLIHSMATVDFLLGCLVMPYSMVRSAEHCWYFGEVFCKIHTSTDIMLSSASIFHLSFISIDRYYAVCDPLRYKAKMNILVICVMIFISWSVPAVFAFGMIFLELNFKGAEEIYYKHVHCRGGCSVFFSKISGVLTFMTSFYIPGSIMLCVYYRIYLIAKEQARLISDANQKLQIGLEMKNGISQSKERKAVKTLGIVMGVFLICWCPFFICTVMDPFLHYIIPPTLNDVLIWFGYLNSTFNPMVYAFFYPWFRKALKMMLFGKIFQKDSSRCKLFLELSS
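Material: RD-HGA16 CHO cells with stable hTAAR1 and Gα16; Dosing: single nominal final test compound concentration of 3 µM; Schedule: seeding 17-24 h prior, 75-min 37 °C, 30-min RT dye loading; Detection: kinetic Fluo-8 calcium fluorescence measurement; Measure: % inhibition from peak post-agonist over basal fluorescence ratio; Benchmarks: vehicle and agonist controls.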
OX1R antag-2 = antagonists of human orexin 1 receptor (OX1R); O43613; inhibition, % at 6.6 µM; hit rate 1.8% among 330,000; OX1R-expressing cells, FRET antagonist read-out; in the data active = inhibition mostly above about 38%, no sharp cut-off; inactive = mostly below about 40%
GPR7 antag = antagonists of human GPR7 (neuropeptides B/W receptor 1); P48145; GPR7-expressing cells, fluorescence antagonist assay; inhibition, % at 4.4 µM; hit rate 1.1% among 290,000; AID 1861; in the data active = inhibition above about 16%, passing the limit was not always enough;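 also: cells stimulated with the agonist NPW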
Target sequence (P48145 whole entry, looked up): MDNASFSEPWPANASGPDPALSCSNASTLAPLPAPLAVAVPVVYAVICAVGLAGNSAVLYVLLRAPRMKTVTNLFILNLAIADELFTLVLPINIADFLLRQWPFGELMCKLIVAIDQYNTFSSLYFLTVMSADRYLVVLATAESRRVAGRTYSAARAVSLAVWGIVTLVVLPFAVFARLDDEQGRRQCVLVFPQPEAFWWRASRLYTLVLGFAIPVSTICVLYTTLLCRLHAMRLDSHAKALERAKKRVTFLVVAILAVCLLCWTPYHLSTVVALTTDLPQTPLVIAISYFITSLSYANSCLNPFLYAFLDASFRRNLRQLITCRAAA
TAAR1 agonist = agonists of human TAAR1 | Q96RJ0 | CHO RD-HGA16 TAAR1, Fluo-8 calcium fluorescence; vehicle wells 0%, saturating PEA agonist 100% | activation, % at 3 µM | hit rate 0.99% among 360,000 | AID 624467;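 active = activation above the mean activation of all test compounds in the run plus 3 SD, cut at about 38% in these data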
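Benchmarks: low control DMSO, high control PEA (EC100); System: CHO RD-HGA16 cells carrying human TAAR1 plus Gα16; Detection: Fluo-8 fluorescence, 5 s baseline then 140 s kinetic read; Schedule: 17-24 h plating, Fluo-8 75 min 37 °C, 30 min RT; Read-out basis: % activation from peak over basal fluorescence ratio, DMSO-to-PEA scaled.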
OX1R HTRF confirm = confirmation of human orexin 1 receptor antagonists, HTRF format | shares compounds with OX1R antag-2 | OX1R-expressing cells, HTRF antagonist assay | inhibition, % at 6.6 µM | hit rate 49% among 1,800 | AID 492964; in the data active = inhibition above about 55%;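 also: CHO cells expressing OX1R stimulated with orexin A at about EC80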
CHO-K1 HTRF = signal in parental CHO-K1 cells, OX1R antagonist counter-screen; shares compounds with OX1R antag-2; HTRF counterscreen; hit rate 48% among 1,800; inhibition, % at 6.6 µM; in the data active = inhibition above about 17%
Hits are given with their value; 0 = inactive; - = no result given.

SMILES	CHO parental Ca	OX1R antag-1	TAAR1 antagonist	OX1R antag-2	GPR7 antag	TAAR1 agonist	OX1R HTRF confirm	CHO-K1 HTRF
CC(=O)Nc1ccc(NC(=O)COC(=O)c2cc([N+](=O)[O-])ccc2N2CCOCC2)cc1	0	0	0	0	0	0	-	-
COc1ccc(C(=O)NCCN2C(=O)S/C(=C\c3cccnc3)C2=O)c(OC)c1OC	0	0	0	82	0	0	58	24
O=c1oc2ccccc2c(Nc2ccccc2)c1CN1CCCCC1	0	0	0	0	0	0	-	-
COc1ccc(CN(CCC(c2ccccc2)c2ccco2)C(=O)c2ccco2)cc1 (stereo not drawn)	0	0	0	0	0	0	-	-
Cc1ccc(NC(=O)c2ccncc2)cc1[N+](=O)[O-]	0	0	0	105	0	0	0	32
COc1nc(NC(C)(C)C)nc(Oc2ccc(=O)n(C)n2)n1	0	0	0	0	0	0	-	-
O=C1c2cc(S(=O)(=O)N(CCO)CCO)ccc2-c2ccc(S(=O)(=O)N(CCO)CCO)cc21	0	0	0	111	-	0	71	72
CCCN1CCN(c2ccc([N+](=O)[O-])cc2C#N)CC1	0	0	0	83	0	0	0	46
CC(=O)c1cccc(NC(=O)CCNS(=O)(=O)c2cccc3nonc23)c1	0	0	0	97	0	0	0	23
CCn1c(=O)cc(OCC(=O)Nc2ccc(OC)c(OC)c2)c2ccccc21	0	0	0	82	0	0	0	0
O=S1(=O)CCSC[C@@H](CN2CCN(c3ccccc3)CC2)N1	-	-	0	-	-	0	-	-
COC(=O)c1cc2c(c3c4cc(F)ccc4n(S(=O)(=O)c4ccc(C)cc4)c13)C(=O)N(Cc1ccc(N(C)C)cc1)C2	-	-	0	-	-	0	-	-
COc1ccc(Nc2nc3ccc(OC)cc3s2)cc1	0	0	0	0	0	0	-	-
CC(C)n1c(=O)c2ccccc2n1Cc1cn(Cc2ccccc2)nn1	-	-	0	-	-	0	-	-
COc1ccc(OC)c(-c2nn(-c3ccccc3)cc2C(=O)N2CCc3ccccc3C2)c1	0	0	0	0	-	0	-	-
O=C(CCNS(=O)(=O)c1cccc2nsnc12)NC1CCN(Cc2ccccc2)CC1	0	0	0	78	0	0	0	53
COc1ccccc1/C=N/N1C(=O)c2cccc3cccc(c23)C1=O	0	0	0	97	0	0	0	55
COc1cc(C2c3cc4c(cc3OC(Nc3ccc(C(=O)O)cc3)C2C)OCO4)cc(OC)c1OC (stereo not drawn)	-	-	0	-	-	0	-	-
COC(=O)C1=C(C)N(Cc2ccc(C(F)(F)F)cc2)C(=NCc2ccc(C(F)(F)F)cc2)NC1c1ccccc1C(F)(F)F (stereo not drawn)	-	-	0	-	-	0	-	-
CCN(CC)CCCNC1=C(Cl)C(=O)c2ccccc2C1=O	0	0	0	86	0	0	88	113
O=[N+]([O-])c1c(Nc2ccccc2O)cc(N2CCOCC2)c2nonc12	0	0	0	80	0	0	0	34
CCOC(=O)C1=CCN(S(=O)(=O)c2cccc(Cl)c2)C1c1cccc(Br)c1 (stereo not drawn)	-	-	0	-	-	0	-	-
COc1cc(SC)ccc1C(=O)Nc1ccc2ncccc2c1	0	0	0	90	0	0	86	0
Cc1ccc2nc3c(cc(C(=O)NCCc4ccccc4)c(=N)n3CCCN3CCOCC3)c(=O)n2c1	0	0	0	115	0	0	68	69
COC(=O)C1CCN(C2CN(Cc3cn(Cc4ccc(C(F)(F)F)cc4)nn3)S(=O)(=O)C2)CC1 (stereo not drawn)	-	-	0	-	-	0	-	-
SMILES	CHO parental Ca	OX1R antag-1	TAAR1 antagonist	OX1R antag-2	GPR7 antag	TAAR1 agonist	OX1R HTRF confirm	CHO-K1 HTRF
CCc1ccc([C@@H]2C[C@H]3[C@@H](CN2S(=O)(=O)c2ccc(C)cc2)C(=O)C[C@@H](c2ccc(C)cc2)N3S(=O)(=O)c2ccc(C)cc2)cc1	-	-	0	-	-	0	-	-
CC1CN(c2ccc([N+](=O)[O-])nc2)CC(C)O1 (stereo not drawn)	0	0	0	82	0	0	0	47
CCOCCCn1c(=N)c(C(N)=S)cc2c(=O)n3cccc(C)c3nc21	0	0	0	87	0	0	0	42
O=C(Nc1nnc(-c2ccccc2Cl)o1)c1ccco1	0	0	0	0	0	0	-	-
NC(=O)c1ccsc1NC(=O)c1ccc2c(c1)CCCC2	0	0	0	79	0	0	66	0
OC(c1nc2ccccc2[nH]1)C(O)c1nc2ccccc2[nH]1 (stereo not drawn)	0	0	0	0	0	0	-	-
O=C(CCCCC(=O)NCCc1ccccc1)NCCc1ccccc1	0	0	0	0	0	0	-	-
CCCCN1C=CC(=C2N=c3cccc([N+](=O)[O-])c3=N2)C=C1	0	0	0	157	0	0	59	100
CC(=O)Nc1ccc(NC(=O)COc2cccc3ccccc23)cc1	-	-	0	-	-	0	-	-
Oc1ccccc1CNc1cccc2cccnc12	0	0	0	120	0	0	0	0
Cc1ccc(Sc2ccc(S(=O)(=O)Nc3ccc(CC(=O)O)cc3)cc2)cc1C	0	0	0	0	-	0	-	-
COc1ccc(C(=O)Nc2ccc3ccccc3n2)cc1OC	0	0	0	77	0	0	78	0
CC(=O)N1CCN(c2ccc([N+](=O)[O-])cc2C#N)CC1	0	0	0	100	0	0	0	47
Cc1ccc(C)c(S(=O)(=O)NCc2ccncc2)c1	0	0	0	0	0	0	-	-
CCOC(=O)c1ccc(CNCc2ccccc2)cc1	0	0	0	80	0	0	0	0
Cc1ccc(C(C)C)c(OCC(=O)c2c(O)c3ccccc3oc2=O)c1	0	0	0	82	0	0	0	0
COc1ccc(Nc2ncc(C(=O)O)c3ccccc23)cc1	0	0	0	0	0	0	-	-
C[C@H](CO)N1C[C@H](C)[C@H](CN(C)S(=O)(=O)c2cccs2)Oc2ncc(Br)cc2C1=O	-	-	0	-	-	0	-	-
COC(=O)[C@]12C[C@H](CC(=O)NCCCN3CCCC3=O)C(=O)N(Cc3ccc4c(c3)OCO4)C1=C[C@H](C(C)(C)C)O[C@@H]2C	-	-	0	-	-	0	-	-
O=C(C1CCCN(S(=O)(=O)c2ccccc2[N+](=O)[O-])C1)N1CCCC1 (stereo not drawn)	0	0	0	122	0	0	0	0
O=C(NCc1cccnc1)NC(=O)c1ccc(Cl)cc1	0	0	0	0	0	0	-	-
Cc1ccc(S(=O)(=O)NCc2ccncc2)cc1	0	0	0	0	0	0	-	-
CCOC(=O)c1cc2c(=O)n3ccccc3nc2n(CCCOC)c1=NC(=O)C(C)(C)C	0	0	0	84	0	0	0	27
CN1C(=O)C2(N=c3ccccc3=N2)c2ccccc21	0	0	-	79	0	-	86	0
